aDG glyco up = activators of alpha-DG glycosylation, primary screen, uHTS, Pro5-aDG cells, AlphaScreen | alpha-DG glycosylation AlphaScreen (IIH6); 0% Pro5, 100% B10-LARGE cell signal | activation, % at 10 µM | 360,000 compounds, 0.22% hits;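 active means activation of at least 8% versus controls, or a plate z-score of at least 8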;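 further: Pro5 are CHO cells carrying HIG-tagged alpha-DG that lacks glycosylation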
GASC-1 inh = inhibitors of GASC-1 histone demethylase, primary screen, biochemical, fluorescence, DELFIA europium; Lysine-specific demethylase 4C (Homo sapiens), Q9H3R0; 330,000 compounds, 0.069% hits; AID 2099, 2009; GST-JMJD2C(1-420) H3K9me3 demethylation; inhibition, % at 2.35 µM;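 active means more than half of a compound's replicate wells show inhibition beyond 50%, single wells judged on their own value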;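 further: signal counts dimethyl H3K9 product captured on neutravidin plate; 0% = median of DMSO wells and 100% = 0.3 times that DMSO median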
Target sequence (Q9H3R0 1-420 limits assumed): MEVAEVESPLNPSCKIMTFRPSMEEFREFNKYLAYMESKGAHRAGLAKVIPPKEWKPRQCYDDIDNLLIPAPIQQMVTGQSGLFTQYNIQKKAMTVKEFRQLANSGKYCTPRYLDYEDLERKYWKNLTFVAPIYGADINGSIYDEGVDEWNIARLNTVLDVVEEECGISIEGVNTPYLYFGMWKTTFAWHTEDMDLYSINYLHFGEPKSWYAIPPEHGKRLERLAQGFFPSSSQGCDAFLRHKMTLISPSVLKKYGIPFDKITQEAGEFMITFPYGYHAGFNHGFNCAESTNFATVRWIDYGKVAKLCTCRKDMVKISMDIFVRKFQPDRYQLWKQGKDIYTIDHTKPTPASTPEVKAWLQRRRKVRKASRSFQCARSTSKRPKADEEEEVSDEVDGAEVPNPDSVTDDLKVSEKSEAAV
GC-B act = human GC-B receptor activators, primary screen, HEK293 GC-B cells, cGMP TR-FRET, EC30 CNP; Atrial natriuretic peptide receptor 2 (Homo sapiens), P20594; 0% at EC30 CNP, 100% saturating CNP; activation, % at 10 µM; 370,000 compounds, 0.11% hits; AID 1920062, 2024;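 active means activation at 10 µM reaching about 35% in either raw or pattern-adjusted values, limit read from the data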
GC-A act = GC-A stimulated cGMP production enhancers – HEK293 GC-A cells, cGMP TR-FRET, EC30 ANP, primary screen | 370,000 compounds, 0.14% hits | activation, % at 10 µM | Atrial natriuretic peptide receptor 1 (Homo sapiens), P16066 | 0% at EC30 ANP, 100% saturating ANP | AID 1671463, 2021; in the data active means activation above about 40%
Hep lipid drop = inhibitors of hepatocyte lipid droplet formation, primary screen, imaging, high-throughput imaging, BODIPY stain; AML12 mouse hepatocytes, oleate lipid droplets; 240,000 compounds, 0.4% hits; inhibition, % at 6.5 µM;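 active means lipid droplet intensity inhibited by at least 50%, with more than 500 cells counted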
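Material – AML12 mouse liver cells · Also added – oleate loading, 100 µM · Compound dosing – 6.5 µM single-point dosing · Times – overnight treatment with compound plus oleate · Measured by – fluorescence imaging, 20x objective, two fields per well · Read-out – percent inhibition of filter-corrected integrated lipid droplet intensity per well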
GRIN3A LBD mod = binders of NR3A ligand-binding domain, primary screen, biophysical, differential scanning fluorimetry, uHTS. NR3A LBD differential scanning fluorimetry, Tm shift; 0% = protein alone, 100% = glycine-bound protein. Tm shift relative to glycine control, % at 25 µM. 340,000 compounds, 2.5% hits;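 active means melting temperature shift of at least 10% of the positive control shift, at one fixed dose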
Numbers without * were called inactive. Compounds with a hit are over-represented: about 3% of the library has one in this group of screens.

How did Cc1ccc(NC(=O)CN2C(=O)CCSc3ccccc32)cc1C do in these assays?
GC-B act: -0.6; GC-A act: 2.6

What do the screens show for `N#C/C(=C\c1ccc(-c2cccc([N+](=O)[O-])c2)o1)C(=O)Nc1nc(-c2cccs2)cs1`?
aDG glyco up: -0.3; GASC-1 inh: -10.4; GC-B act: 6.5; GC-A act: -4.2; Hep lipid drop: -4.7; GRIN3A LBD mod: 11.4*

What do the screens show for `COc1cc2c(cc1NC(=S)Nc1cccc3ccccc13)oc1ccccc12`?
aDG glyco up: 0.0; GASC-1 inh: 12.9; GC-B act: -3.8; GC-A act: -2.3; Hep lipid drop: 1.3; GRIN3A LBD mod: 4.6

Results for O=C(NC(=S)Nc1ccc(NC(=O)c2cccs2)cc1)c1ccco1 ?
aDG glyco up: -0.2; GASC-1 inh: 12.9; GC-B act: -2.6; GC-A act: -0.1; Hep lipid drop: -9.8; GRIN3A LBD mod: 24.0*

Results for CC(C)C[C@@H]1NC(=O)[C@H]2C[C@]3(c4ccccc4)c4ccccc4N[C@H]3N2C1=O ?
GC-B act: -8.6; GC-A act: -0.6

Results for COc1ccc(N(C(=O)c2ccco2)C(C(=O)NC2CCCC2)c2ccc(N(C)C)cc2)cc1 (stereo unspecified) ?
aDG glyco up: 0.3; GASC-1 inh: -10.3; GC-B act: -2.7; GC-A act: -3.4; Hep lipid drop: 20.8; GRIN3A LBD mod: 10.3*

How did Nc1sc(Cc2ccccc2)cc1C(=O)NC1CCCCC1 do in these assays?
aDG glyco up: 0.0; GC-B act: 2.8; GC-A act: 2.8

Results for COP(=O)(OC)C(Cc1ccccc1)NC(=O)CNC(=O)OCc1ccccc1 (stereo unspecified) ?
GC-B act: -0.7; GC-A act: -2.7

Results for O=C(Cn1cc(/C=N/NC(=O)c2cccc3ccccc23)c2ccccc21)Nc1ccc(F)cc1 ?
aDG glyco up: 0.2; GASC-1 inh: -1.3; GC-B act: -3.1; GC-A act: -3.9; Hep lipid drop: -1.3; GRIN3A LBD mod: 8.5

What do the screens show for `Cc1ccc(C)c(NC(=O)CN(C)C(=O)c2cccc(S(=O)(=O)N3CCN(Cc4ccccc4)CC3)c2)c1`?
aDG glyco up: 1.0; GASC-1 inh: -0.7; GC-B act: 4.7; GC-A act: -4.5; Hep lipid drop: -21.2; GRIN3A LBD mod: 17.4*

What do the screens show for `CCOC(=O)/C(C#N)=C\c1ccc(OC)c(OC)c1`?
aDG glyco up: 0.4; GASC-1 inh: 8.5; GC-B act: -8.5; GC-A act: -1.2; Hep lipid drop: 5.0; GRIN3A LBD mod: -0.2

How did O=C(NCc1ccccc1)[C@H]1CCCN1C(=O)[C@H]1CCCN1C(=O)c1ccc(OC(F)(F)F)cc1 do in these assays?
GC-B act: -1.4; GC-A act: 2.0

Results for CCOc1ccc(-c2n[nH]c(C)c2-c2ccccc2OC)c(O)c1 ?
aDG glyco up: 0.2; GASC-1 inh: 8.6; GC-B act: -1.6; GC-A act: -6.7; GRIN3A LBD mod: -15.5

Results for C/C(=N\Nc1nc2ccccc2s1)c1ccc(Br)s1 ?
aDG glyco up: 0.0; GASC-1 inh: 2.8; GC-B act: -8.1; GC-A act: -2.2; Hep lipid drop: 4.1; GRIN3A LBD mod: 22.6*

What do the screens show for `O=C(CN1C(=O)CCC1=O)Nc1nc(-c2ccc(Cl)s2)cs1`?
aDG glyco up: -0.4; GASC-1 inh: 0.4; GC-B act: 0.8; GC-A act: 54.0*; Hep lipid drop: 13.1; GRIN3A LBD mod: -14.5

High-throughput results deposited in PubChem BioAssay by several laboratories.
